From ChEMBL document CHEMBL3860028, “Bioactive Phenanthrene and Bibenzyl Derivatives from the Stems of Dendrobium nobile” (J Nat Prod, 2016) come the findings set out here.

Assay [1] is described as follows: Antifungal activity against Diaporthe medusaea nitschke after 4 to 14 days by serial dilution method. The class given is functional. The settings on record: Diaporthe rudis. The essentials: (§1)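 Fungal strains kept on potato dextrose agar. Antifungal activity tested following NCCLS recommendations, with MIC values as the read-out. Prochloraz served as positive control.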

The nature of assay [2]: Antifungal activity against Bipolaris oryzae after 4 to 14 days by serial dilution method. Format: functional. In outline: (§2)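 Fungus maintained on potato dextrose agar. Antifungal activity determined as MIC following NCCLS (National […] for Clinical Laboratory Standards) recommendations, with prochloraz as the reference antifungal.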
Assay [3] can be described thus: Cytotoxicity against human A549 cells assessed as decrease in cell viability after 6 days by MTT assay. The class given is functional, cell-based. The settings on record: A549, 144 h. The essentials:
(§3)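 Cell lines from College of Pharmacy, Hebei University, grown in DMEM with 5% fetal bovine serum at 37 °C under 5% CO2. Viability read by MTT method, IC50 values derived. Epirubicin served as positive control.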
In general terms: Tetrazolium assays rely on reduction of a dye to a coloured formazan, in cell work by metabolically active cells.

The next assay relates to Colletotrichum truncatum. Nature of the assay: Antifungal activity against Colletotrichum capsici after 4 to 14 days by serial dilution method. The class given is functional. The essentials: as §1
Assay [4] is described as follows: Cytotoxicity against human HeLa cells assessed as decrease in cell viability after 6 days by MTT assay. The class given is functional, cell-based. The settings on record: 144 h. In outline: as §3
Assay [5] is described as follows: Antifungal activity against Pestallozzia theae after 4 to 14 days by serial dilution method. Format: functional. In outline: as §1
The nature of assay [6]: Antifungal activity against Exserohilum turcicum after 4 to 14 days by serial dilution method. The class given is functional. The settings on record: Setosphaeria turcica. In outline: as §1
The subject of a further assay is Alternaria brassicicola. Nature of the assay: Antifungal activity against Alternaria brassicicola after 4 to 14 days by serial dilution method. The class given is functional. The essentials: as §1
Assay [7] can be described thus: Antifungal activity against Ceratocystis paradoxa moreau after 4 to 14 days by serial dilution method. The settings on record: Thielaviopsis. The class given is functional. In outline: as §1
The subject of a further assay is Alternaria citri. Nature of the assay: Antifungal activity against Alternaria citri after 4 to 14 days by serial dilution method. Format: functional. In outline:
as §2

A short description of assay [8]: Cytotoxicity against human MCF7 cells assessed as decrease in cell viability after 6 days by MTT assay. Format: functional, cell-based. The settings on record: MCF7, 144 h. The essentials: as §3
Assay [9] can be described thus: Antifungal activity against Phytophthora parasitica var. nicotianae after 4 to 14 days by serial dilution method. Format: functional. In outline: as §1

Values after ≈ are worked out from the molar mass of the structure shown. Bounds are passed on as bounds.

For orientation: MIC means the lowest concentration that inhibits growth of the organism. High values mean a need for much substance, low ones inhibition by little substance. Usually IC50 stands for the concentration that gives 50% inhibition. In the case of `COc1cc(O)cc2ccc3cccc(O)c3c12` [MOSCATIN], the MIC (in [1]; in assay [2]; with Colletotrichum truncatum; in [5]; in assay [6]; in the assay on Alternaria brassicicola) was more than 400 µM in each case. Further, the MIC (in assay [7]; with Alternaria citri; in assay [9]) was more than 400 µM throughout. Besides, the IC50 in [3], in assay [4] and in assay [8] was more than 10 µM throughout.

Consider `COc1cc(O)cc(CCc2ccc(O)c(OC)c2)c1` [GIGANTOL], for which the MIC in [1] was 91.2 µM (≈ 25 µg/mL); in assay [2] it was 182 µM (≈ 50 µg/mL); with Colletotrichum truncatum, 91.2 µM (≈ 25 µg/mL); in assay [5], 91.2 µM (≈ 25 µg/mL); in assay [6], 182 µM (≈ 50 µg/mL); with Alternaria brassicicola it was 182 µM (≈ 50 µg/mL). For the same compound, the MIC stood at 91.2 µM (≈ 25 µg/mL) in assay [7], 91.2 µM (≈ 25 µg/mL) against Alternaria citri and 365 µM (≈ 100 µg/mL) in assay [9]. Besides, the IC50 in [3], in assay [4] and in assay [8] was more than 10 µM each time.

With `COC1=CC(=O)C[C@@]2(CCc3cccc(O)c32)C1=O`, the minimal inhibitory concentration (MIC) (in assay [1]; in assay [2]; against Colletotrichum truncatum; in assay [5]; in assay [6]; against Alternaria brassicicola) was more than 400 µM throughout. Besides, the MIC (in assay [7]; in the assay on Alternaria citri; in assay [9]) was more than 400 µM in each case. Moreover, the IC50 turned out to be 9.9 µM in assay [3], 9.8 µM in assay [4] and 9.4 µM in [8].

For `COc1c(O)cc2c(c1OC)-c1ccc(O)cc1CC2` [ERIANTHRIDIN], the MIC (in [1]; in assay [2]; in the assay on Colletotrichum truncatum; in assay [5]; in [6]; against Alternaria brassicicola) was more than 400 µM each time. The MIC (in assay [7]; against Alternaria citri; in assay [9]) was more than 400 µM each time. Moreover, the 50% inhibitory concentration (IC50) in [3], in assay [4] and in [8] was more than 10 µM throughout.

With `COc1cc(OC)c2c(cc(O)c3cccc(O)c32)c1-c1ccc(O)c2c1ccc1cc(O)cc(OC)c12`, the MIC (in assay [1]; in assay [2]; in the assay on Colletotrichum truncatum; in assay [5]; in assay [6]; against Alternaria brassicicola) was more than 400 µM throughout. The MIC (in [7]; against Alternaria citri; in assay [9]) was more than 400 µM in each case. Besides, the IC50 in assay [3], in assay [4] and in assay [8] was more than 10 µM in each case.

On to `COc1cc(O)cc2c1-c1c(O)cccc1CC2` [HIRCINOL], for which the MIC (in [1]; in assay [2]; against Colletotrichum truncatum; in [5]; in [6]; against Alternaria brassicicola) was more than 400 µM in each case. The minimum inhibitory concentration (MIC) (in assay [7]; in the assay on Alternaria citri; in assay [9]) was more than 400 µM each time. In addition, the half-maximal inhibitory concentration (IC50) in assay [3], in assay [4] and in [8] was more than 10 µM throughout.

For the compound `COc1cc(O)c2c(c1)CCc1cc(Oc3cc(OC)c(O)c4c3CCc3cc(O)ccc3-4)ccc1-2`, the minimal inhibitory concentration (MIC) (in [1]; in assay [2]; against Colletotrichum truncatum; in [5]; in assay [6]; in the assay on Alternaria brassicicola) was more than 400 µM in each case. Further, the MIC (in [7]; with Alternaria citri; in assay [9]) was more than 400 µM throughout. In addition, the IC50 in [3], in assay [4] and in assay [8] was more than 10 µM throughout.

Take `COc1cc(O)c2c(c1)CCc1cc(O)ccc1-2` [LUSIANTHRIDIN]: the MIC (in assay [1]; in [2]; in the assay on Colletotrichum truncatum; in assay [5]; in [6]; against Alternaria brassicicola) was more than 400 µM each time. The minimum inhibitory concentration (MIC) (in assay [7]; against Alternaria citri; in assay [9]) was more than 400 µM in each case. Besides, the IC50 in [3], in assay [4] and in assay [8] was more than 10 µM each time.

For `Oc1cccc(CCc2cc(O)cc(O)c2)c1`, the minimal inhibitory concentration (MIC) in [1] was 217 µM (≈ 50.1 µg/mL); in assay [2], 109 µM (≈ 25 µg/mL); against Colletotrichum truncatum it was 109 µM (≈ 25 µg/mL); in assay [5] it was 217 µM (≈ 50.1 µg/mL); in assay [6], 109 µM (≈ 25 µg/mL); against Alternaria brassicicola, more than 400 µM. The results for the MIC (in assay [7]; in the assay on Alternaria citri; in assay [9]) were 109 µM (≈ 25 µg/mL), 109 µM (≈ 25 µg/mL) and 218 µM (≈ 50.1 µg/mL), respectively. Besides, the IC50 in [3], in assay [4] and in assay [8] was more than 10 µM in each case.

With `COc1cc(O)cc2ccc3c(-c4c(O)cc(OC)c5c4ccc4cccc(O)c45)ccc(O)c3c12`, the MIC (in assay [1]; in assay [2]; in the assay with Colletotrichum truncatum; in assay [5]; in assay [6]; with Alternaria brassicicola) was more than 400 µM each time. The MIC (in assay [7]; against Alternaria citri; in [9]) was more than 400 µM in each case. Besides, the 50% inhibitory concentration (IC50) in [3], in assay [4] and in assay [8] was more than 10 µM in each case.

`COc1cc(O)c2c(c1)CCc1cccc(O)c1-2`: the minimal inhibitory concentration (MIC) (in [1]; in [2]; in the assay on Colletotrichum truncatum; in [5]; in assay [6]; against Alternaria brassicicola) was more than 400 µM each time. Further, the MIC (in assay [7]; in the assay on Alternaria citri; in assay [9]) was more than 400 µM each time. In addition, the IC50 in assay [3], in [4] and in assay [8] was more than 10 µM throughout.

For `O=C1C=CC(=O)C2=C1CCc1cc(O)ccc12`, the MIC (in assay [1]; in assay [2]; in the assay with Colletotrichum truncatum; in assay [5]; in assay [6]; against Alternaria brassicicola) was more than 400 µM each time. Also, the MIC (in assay [7]; against Alternaria citri; in assay [9]) was more than 400 µM throughout. The half-maximal inhibitory concentration (IC50) in assay [3], in [4] and in assay [8] was more than 10 µM each time.

For `COc1cc(O)c2c(c1)CCc1cc(O)c(-c3c(O)c4cccc(O)c4c4c(OC)cc(OC)cc34)cc1-2`, the MIC (in assay [1]; in assay [2]; against Colletotrichum truncatum; in assay [5]; in assay [6]; in the assay with Alternaria brassicicola) was more than 400 µM throughout. For the same compound, the MIC (in [7]; with Alternaria citri; in assay [9]) was more than 400 µM in each case. In addition, the IC50 in assay [3], in assay [4] and in [8] was more than 10 µM each time.

Consider `COc1cc2c(c(OC)c1O)-c1ccc(O)cc1CC2` [FLAVANTHRIDIN], for which the MIC (in assay [1]; in assay [2]; in the assay with Colletotrichum truncatum; in [5]; in [6]; against Alternaria brassicicola) was more than 400 µM each time. The MIC (in assay [7]; in the assay with Alternaria citri; in assay [9]) was more than 400 µM in each case. For the same compound, the IC50 in assay [3], in [4] and in [8] was more than 10 µM each time.
